ChEMBL document CHEMBL1157594, “Synthesis and evaluation of a set of 4-phenylpiperidines and 4-phenylpiperazines as D2 receptor ligands and the discovery of the dopaminergic stabilizer 4-[3-(methylsulfonyl)phenyl]-1-propylpiperidine (huntexil, pridopidine, ACR16)” (J Med Chem, 2010)
Each block holds one compound with its values, some of them ahead of it.

Experiments:
Rattus norvegicus [1] = experiment: Reduction in 3,4-dihydroxyphenylacetic acid level in Sprague-Dawley rat striatum at 100 umol/kg, sc relative to saline treated control; format: functional; set-up: scale not given: the % may be the effect or the level left
How it was run: (§1)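 Striatal DOPAC measured post-mortem after a single test-compound dose. Each level is expressed as a percentage of the saline-treated control, with n = 4. Significance was tested by Student's t test (P<0.05).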

D(2) dopamine receptor [2] = target: T1, D(2) dopamine receptor (Homo sapiens, UniProt P14416); experiment: biochemical; format: cell-based, HEK293
Rattus norvegicus [3] = experiment: Reduction in amphetamine-induced locomotor activity in Sprague-Dawley rat striatum at 100 umol/kg, sc relative to control; format: functional; set-up: scale not given: the % may be the effect or the level left
How it was run: (§2)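 Rats were pretreated with amphetamine (1.5 mg/kg intraperitoneally). Locomotor activity was recorded 15-60 min after test-compound injection, measured at 25 Hz and compared with amphetamine-pretreated controls, with n = 4.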

Rattus norvegicus [4] = experiment: Reduction in spontaneous locomotor activity in Sprague-Dawley rat striatum at 100 umol/kg, sc relative to control; format: functional; set-up: scale not given: the % may be the effect or the level left
D(2) dopamine receptor [5] = target: T1, D(2) dopamine receptor; experiment: biochemical; format: cell-based, HEK293; remark: listed apart in the source
Rattus norvegicus [6] = experiment: Reduction in amphetamine-induced locomotor activity in Sprague-Dawley rat striatum at 33 umol/kg, sc relative to control; format: functional; set-up: scale not given: the % may be the effect or the level left; how it was run: as §2
Rattus norvegicus [7] = experiment: Reduction in 3,4-dihydroxyphenylacetic acid level in Sprague-Dawley rat striatum at 33 umol/kg, sc relative to saline treated control; format: functional; set-up: scale not given: the % may be the effect or the level left; how it was run: as §1
Rattus norvegicus [8] = experiment: Reduction in spontaneous locomotor activity in Sprague-Dawley rat striatum at 33 umol/kg, sc relative to control; format: functional; set-up: scale not given: the % may be the effect or the level left
Rattus norvegicus [9] = experiment: Reduction in amphetamine-induced locomotor activity in Sprague-Dawley rat striatum at 50 umol/kg, sc relative to control; format: functional; set-up: scale not given: the % may be the effect or the level left
How it was run: (§3)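 Rats were pretreated with amphetamine at 1.5 mg/kg intraperitoneally. Locomotor activity was recorded from 15 to 60 min after injection, sampled at 25 Hz, and compared with amphetamine-pretreated controls (n = 4).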

Rattus norvegicus [10] = experiment: Reduction in 3,4-dihydroxyphenylacetic acid level in Sprague-Dawley rat striatum at 6.59 umol/kg, sc relative to saline treated control; format: functional; set-up: scale not given: the % may be the effect or the level left; how it was run: as §1
Rattus norvegicus [11] = experiment: Reduction in spontaneous locomotor activity in Sprague-Dawley rat striatum at 6.59 umol/kg, sc relative to control; format: functional; set-up: scale not given: the % may be the effect or the level left
Rattus norvegicus [12] = experiment: Reduction in 3,4-dihydroxyphenylacetic acid level in Sprague-Dawley rat striatum at 7.68 umol/kg, sc relative to saline treated control; format: functional; set-up: scale not given: the % may be the effect or the level left
How it was run: (§4)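 Striatal DOPAC was measured by post-mortem biochemistry in rat striatum and expressed relative to saline-injected controls (n = 4). Significance was tested by Student's t test at P<0.05.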

Rattus norvegicus [13] = experiment: Reduction in spontaneous locomotor activity in Sprague-Dawley rat striatum at 7.68 umol/kg, sc relative to control; format: functional; set-up: scale not given: the % may be the effect or the level left
How it was run: (§5)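 Locomotor activity was recorded in partly habituated rats from 15 to 60 min after injection, sampled at 25 Hz. It was expressed as a percentage of saline control.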

Rattus norvegicus [14] = experiment: Reduction in amphetamine-induced locomotor activity in Sprague-Dawley rat striatum at 7.68 umol/kg, sc relative to control; format: functional; set-up: scale not given: the % may be the effect or the level left; how it was run: as §3
Rattus norvegicus [15] = experiment: Reduction in 3,4-dihydroxyphenylacetic acid level in Sprague-Dawley rat striatum at 1 umol/kg, sc relative to saline treated control; format: functional; set-up: scale not given: the % may be the effect or the level left; how it was run: as §4
Rattus norvegicus [16] = experiment: Reduction in spontaneous locomotor activity in Sprague-Dawley rat striatum at 1 umol/kg, sc relative to control; format: functional; set-up: scale not given: the % may be the effect or the level left; how it was run: as §5
Rattus norvegicus [17] = experiment: Reduction in amphetamine-induced locomotor activity in Sprague-Dawley rat striatum at 1 umol/kg, sc relative to control; format: functional; set-up: scale not given: the % may be the effect or the level left; how it was run: as §3
Rattus norvegicus [18] = experiment: Reduction in spontaneous locomotor activity in Sprague-Dawley rat striatum at 10.5 umol/kg, sc relative to control; format: functional; set-up: scale not given: the % may be the effect or the level left; how it was run: as §5
Rattus norvegicus [19] = experiment: Reduction in amphetamine-induced locomotor activity in Sprague-Dawley rat striatum at 10.5 umol/kg, sc relative to control; format: functional; set-up: scale not given: the % may be the effect or the level left; how it was run: as §3
Rattus norvegicus [20] = experiment: Reduction in 3,4-dihydroxyphenylacetic acid level in Sprague-Dawley rat striatum at 10.5 umol/kg, sc relative to saline treated control; format: functional; set-up: scale not given: the % may be the effect or the level left; how it was run: as §4
Rattus norvegicus [21] = experiment: Reduction in 3,4-dihydroxyphenylacetic acid level in Sprague-Dawley rat striatum at 117 umol/kg, sc relative to saline treated control; format: functional; set-up: scale not given: the % may be the effect or the level left; how it was run: as §1
Rattus norvegicus [22] = experiment: Reduction in spontaneous locomotor activity in Sprague-Dawley rat striatum at 117 umol/kg, sc relative to control; format: functional; set-up: scale not given: the % may be the effect or the level left

T1 sequence (P14416 whole entry): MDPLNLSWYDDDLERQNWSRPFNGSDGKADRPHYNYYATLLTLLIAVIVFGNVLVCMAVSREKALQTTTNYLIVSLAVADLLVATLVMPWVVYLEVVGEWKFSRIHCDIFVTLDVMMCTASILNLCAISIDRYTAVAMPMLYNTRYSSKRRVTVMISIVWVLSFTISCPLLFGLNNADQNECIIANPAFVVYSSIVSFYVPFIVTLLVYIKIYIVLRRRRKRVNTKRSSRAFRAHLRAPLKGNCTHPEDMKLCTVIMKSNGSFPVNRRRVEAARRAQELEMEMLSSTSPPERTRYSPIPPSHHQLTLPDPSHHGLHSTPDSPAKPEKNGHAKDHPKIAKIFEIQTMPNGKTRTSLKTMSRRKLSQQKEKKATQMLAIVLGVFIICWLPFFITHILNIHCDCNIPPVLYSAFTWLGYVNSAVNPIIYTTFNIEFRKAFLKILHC

- Ki (D(2) dopamine receptor [2]): 3880 nM
- Ki (D(2) dopamine receptor [5]): 755 nM
SMILES: CCCN1CCC[C@@H](c2cccc(S(C)(=O)=O)c2)C1
- Activity (Rattus norvegicus [1]): 260%
- Activity (Rattus norvegicus [3]): 37%
- Activity (Rattus norvegicus [4]): 215%

SMILES: CCCN1CCN(c2cccc(O)c2)CC1
- Activity (Rattus norvegicus [6]): 16%
- Activity (Rattus norvegicus [7]): 261%
- Ki (D(2) dopamine receptor [2]): 721 nM
- Activity (Rattus norvegicus [8]): 31%
- Ki (D(2) dopamine receptor [5]): 69 nM

SMILES: Oc1cccc(C2CCN(Cc3ccccc3)CC2)c1
- Activity (Rattus norvegicus [6]): 12%
- Activity (Rattus norvegicus [7]): 317%
- Ki (D(2) dopamine receptor [2]): 285 nM
- Activity (Rattus norvegicus [8]): 85%
- Ki (D(2) dopamine receptor [5]): 35 nM

SMILES: CCCN1CCC(c2cccc(O)c2)CC1
- Ki (D(2) dopamine receptor [2]): 2570 nM
- Ki (D(2) dopamine receptor [5]): 349 nM

- Ki (D(2) dopamine receptor [2]): 841 nM
- Ki (D(2) dopamine receptor [5]): 392 nM
SMILES: CS(=O)(=O)c1cccc(C2CCN(Cc3ccccc3)CC2)c1
- Activity (Rattus norvegicus [7]): 310%
- Activity (Rattus norvegicus [9]): 6%
- Activity (Rattus norvegicus [8]): 44%

SMILES: CCCN1CCN(c2cccc(S(C)(=O)=O)c2)CC1
- Activity (Rattus norvegicus [6]): 6%
- Activity (Rattus norvegicus [7]): 310%
- Ki (D(2) dopamine receptor [2]): 1210 nM
- Activity (Rattus norvegicus [8]): 27%
- Ki (D(2) dopamine receptor [5]): 664 nM

SMILES: CS(=O)(=O)c1cccc(N2CCN(Cc3ccccc3)CC2)c1
- Activity (Rattus norvegicus [1]): 248%
- Ki (D(2) dopamine receptor [2]): 1920 nM
- Activity (Rattus norvegicus [3]): 15%
- Activity (Rattus norvegicus [4]): 17%
- Ki (D(2) dopamine receptor [5]): 431 nM

SMILES: Oc1cccc(N2CCN(Cc3ccccc3)CC2)c1
- Activity (Rattus norvegicus [1]): 108%
- Activity (Rattus norvegicus [3]): 10%
- Activity (Rattus norvegicus [4]): 8%

SMILES: CN1CCc2cccc3c2[C@H]1Cc1ccc(O)c(O)c1-3 [APOMORPHINE]
- Activity (Rattus norvegicus [10]): 77%
- Activity (Rattus norvegicus [11]): 7118%

SMILES: O=C1CCc2ccc(OCCCCN3CCN(c4cccc(Cl)c4Cl)CC3)cc2N1 [ARIPIPRAZOLE]
- Activity (Rattus norvegicus [12]): 150%
- Activity (Rattus norvegicus [13]): 2%
- Activity (Rattus norvegicus [14]): 9%

SMILES: O=c1[nH]c2cccc(N3CCN(Cc4cccc(-c5ccccc5)c4)CC3)c2o1 [BIFEPRUNOX]
- Activity (Rattus norvegicus [12]): 152%
- Activity (Rattus norvegicus [13]): 7%
- Activity (Rattus norvegicus [14]): 5%

SMILES: O=C(CCCN1CCC(O)(c2ccc(Cl)cc2)CC1)c1ccc(F)cc1 [HALOPERIDOL]
- Activity (Rattus norvegicus [15]): 425%
- Activity (Rattus norvegicus [16]): 7%
- Activity (Rattus norvegicus [17]): 1%

SMILES: Cc1cc2c(s1)Nc1ccccc1N=C2N1CCN(C)CC1 [OLANZAPINE]
- Activity (Rattus norvegicus [18]): 17%
- Activity (Rattus norvegicus [19]): 6%
- Activity (Rattus norvegicus [20]): 362%

SMILES: CCCN1CCC[C@@H](c2cccc(O)c2)C1 [PRECLAMOL]
- Activity (Rattus norvegicus [21]): 175%
- Activity (Rattus norvegicus [22]): 37%

- Ki (D(2) dopamine receptor [2]): 17500 nM
- Ki (D(2) dopamine receptor [5]): 7520 nM
SMILES: CCCN1CCC(c2cccc(S(C)(=O)=O)c2)CC1 [PRIDOPIDINE]
- Activity (Rattus norvegicus [1]): 265%
- Activity (Rattus norvegicus [4]): 262%
